Assay results reported in paper PMC8994735 (Targeted Oncology, 2021).

Test system: advanced nonhematologic malignancies
Experiment: Antitumor activity: disease response by RECIST v1.1
Type: in vivo, human
Method in brief: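 Oral dosing once daily (2, 3 or 4 mg) or once weekly (20 or 30 mg) in 28-day cycles. Treatment lasted up to 12 months or until progression, unacceptable toxicity or consent withdrawal. Response was assessed by RECIST v1.1 in the safety analysis set (patients receiving ≥ 1 dose). Analysis was descriptive, with no formal hypothesis testing.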

## CC(C)n1nc(-c2ccc3oc(N)nc3c2)c2c(N)ncnc21 [sapanisertib]
QD arm
  Best overall response of progressive disease: 45%
  Clinical benefit rate (CR, PR, or SD of any duration): 45%
  Discontinuation due to progressive disease: 64%
QW arm
  Best overall response of progressive disease: 33%
  Clinical benefit rate (CR, PR, or SD of any duration): 67%
  Discontinuation due to progressive disease: 67%
All cohorts
  Patients with stable disease for ≥ 6 months: Three
Either treatment arm
  Complete response (CR) or partial response (PR): No patients
Heavily pretreated patients, across dosing schedules
  Anti-tumor effect: Moderate anti-tumor effects and a favorable safety profile were observed with sapanisertib in this heavily pretreated patient population
